Source: ChEMBL document CHEMBL4052603, “Branimycins B and C, Antibiotics Produced by the Abyssal Actinobacterium Pseudonocardia carboxydivorans M-227” (2017)
≈ marks a conversion by molar mass, not a printed value.

Assays:
Assay type in all cases: functional
Micrococcus luteus = assay: Antibacterial activity against Micrococcus luteus ATCC 14452 by CLSI method
Procedure, shortened: (§1)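 CLSI susceptibility testing on Mueller-Hinton agar; clinical isolates came from patients with infections.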

Pseudomonas aeruginosa = assay: Antibacterial activity against Pseudomonas aeruginosa PAO1 after 20 hrs by spectrophotometric method; conditions: PAO1, 20 h
Enterococcus faecium = assay: Antibacterial activity against Enterococcus faecium 10701 by CLSI method; procedure, shortened: as §1
Streptococcus pyogenes = assay: Antibacterial activity against Streptococcus pyogenes 81293 by CLSI method
Procedure, shortened: (§2)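 CLSI procedure on Mueller-Hinton agar, supplemented per CLSI conditions for S. pneumoniae, S. pyogenes and N. meningitidis.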

[1] = system: Mycobacterium tuberculosis; assay: Antibacterial activity against Mycobacterium tuberculosis MDR-2 by CLSI method
Procedure, shortened: (§3)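 Agar proportion method for slowly growing mycobacteria on Middlebrook 7H10 agar supplemented with 10% OADC and 0.5% glycerol.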

Bacteroides fragilis [2] = assay: Antibacterial activity against Bacteroides fragilis ATCC 25285 by CLSI method
Enterococcus faecalis [3] = assay: Antibacterial activity against Enterococcus faecalis 10544 by CLSI method; procedure, shortened: as §1
Haemophilus influenzae [4] = assay: Antibacterial activity against Haemophilus influenzae 10996 by CLSI method; procedure, shortened: as §1
Klebsiella pneumoniae = assay: Antibacterial activity against Klebsiella pneumoniae ATCC 700603 by CLSI method
Clostridium perfringens = assay: Antibacterial activity against Clostridium perfringens 103281 by CLSI method
[5] = system: Corynebacterium urealyticum; assay: Antibacterial activity against Corynebacterium urealyticum 1492 by CLSI method
Procedure, shortened: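 CLSI procedure on trypticasein soy agar with 5% sheep blood.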

Enterococcus faecalis [6] = assay: Antibacterial activity against Enterococcus faecalis ATCC 51299 by CLSI method; procedure, shortened: as §1
Enterococcus faecalis [7] = assay: Antibacterial activity against Enterococcus faecalis ATCC 29212 by CLSI method; procedure, shortened: as §1
Escherichia coli [8] = assay: Antibacterial activity against Escherichia coli ESS by CLSI method; procedure, shortened: as §1
Streptococcus pneumoniae = assay: Antibacterial activity against Streptococcus pneumoniae 64412 by CLSI method; procedure, shortened: as §2
Escherichia coli [9] = assay: Antibacterial activity against Escherichia coli MB2884 after 20 hrs by spectrophotometric method; conditions: MB2884, 20 h
Bacteroides fragilis [10] = assay: Antibacterial activity against Bacteroides fragilis 61592 by CLSI method
Staphylococcus aureus [11] = assay: Antibacterial activity against methicillin-resistant Staphylococcus aureus MB5393 by CLSI method
Procedure, shortened: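 Broth microdilution: 90 μL diluted inoculum plus 8.4 μL medium (LB or BHI) and 1.6 μL compound dilution. Compounds tested as 2-fold serial dilutions from 160 to 0.31 μg/mL, in triplicate. Vancomycin (32 to 4 μg/mL) served as positive control and amphotericin B (16 to 0.25 μg/mL) as negative control.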

Staphylococcus aureus [12] = assay: Antibacterial activity against Staphylococcus aureus ATCC 6538P by CLSI method; procedure, shortened: as §1
Staphylococcus aureus [13] = assay: Antibacterial activity against Staphylococcus aureus ATCC 43300 by CLSI method
Haemophilus influenzae [14] = assay: Antibacterial activity against Haemophilus influenzae ATCC 49247 by CLSI method
Staphylococcus aureus [15] = assay: Antibacterial activity against methicillin-sensitive Staphylococcus aureus MB2865 by CLSI method
Procedure, shortened: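 MSSA MB2865 tested with diluted inoculum mixed with medium (LB or BHI) plus compound dilution. Twofold serial dilutions from 160 to 0.31 μg/mL, in triplicate. Penicillin G (0.312 to 0.039 μg/mL) was the positive control and amphotericin B (16 to 0.25 μg/mL) the negative control.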

[16] = system: Mycobacterium tuberculosis; assay: Antibacterial activity against Mycobacterium tuberculosis MDR-1 by CLSI method; procedure, shortened: as §3
[17] = system: Mycobacterium tuberculosis; assay: Antibacterial activity against Mycobacterium tuberculosis H37Rv by CLSI method; procedure, shortened: as §3
Neisseria meningitidis = assay: Antibacterial activity against Neisseria meningitidis 71327 by CLSI method; procedure, shortened: as §2
Acinetobacter baumannii = assay: Antibacterial activity against Acinetobacter baumannii MB5973 after 20 hrs by spectrophotometric method; conditions: MB5973, 20 h
Staphylococcus aureus [18] = assay: Antibacterial activity against Staphylococcus aureus 11497 by CLSI method; procedure, shortened: as §1
Staphylococcus aureus [19] = assay: Antibacterial activity against Staphylococcus aureus ATCC 25923 by CLSI method; procedure, shortened: as §1

In the case of `COC[C@H]1[C@@H](O)[C@@H]2O[C@@]34/C(C)=C/[C@@H](C)[C@@H]([C@H](O)CO)OC(=O)[C@H](COC)[C@H]3C=C[C@@H]2[C@H]4[C@@H]1O`, the MIC (Micrococcus luteus) is reported as 16 µg/mL (≈ 34.1 µM), the MIC (Pseudomonas aeruginosa) is reported as > 80 µg/mL and the MIC (Enterococcus faecium) is reported as > 64 µg/mL. For the same compound, the MIC (Streptococcus pyogenes) was > 128 µg/mL, the MIC [1] was > 32 µg/mL and the MIC (Bacteroides fragilis [2]) was 128 µg/mL (≈ 273 µM). For the same compound, the MIC (Enterococcus faecalis [3]) was 64 µg/mL (≈ 137 µM), the MIC (Haemophilus influenzae [4]) was > 64 µg/mL and the MIC (Klebsiella pneumoniae) was > 80 µg/mL. For the same compound, the MIC (Clostridium perfringens) was 16 µg/mL (≈ 34.1 µM), the MIC [5] was 16 µg/mL (≈ 34.1 µM) and the MIC (Enterococcus faecalis [6]) was > 64 µg/mL. For the same compound, the MIC (Enterococcus faecalis [7]) was > 64 µg/mL, the MIC (Escherichia coli [8]) was 128 µg/mL (≈ 273 µM) and the MIC (Streptococcus pneumoniae) was > 128 µg/mL. The MIC (Escherichia coli [9]) was > 80 µg/mL, the MIC (Bacteroides fragilis [10]) was > 128 µg/mL and the MIC (Staphylococcus aureus [11]) was 20 to 40 µg/mL (≈ 42.7 to 85.4 µM). The MIC (Staphylococcus aureus [12]) was 32 µg/mL (≈ 68.3 µM), the MIC (Staphylococcus aureus [13]) was > 64 µg/mL and the MIC (Haemophilus influenzae [14]) was > 64 µg/mL. For the same compound, the MIC (Staphylococcus aureus [15]) was 80 µg/mL (≈ 171 µM), the MIC [16] was > 32 µg/mL and the MIC [17] was > 32 µg/mL. For the same compound, the MIC (Neisseria meningitidis) was 64 µg/mL (≈ 137 µM), the MIC (Acinetobacter baumannii) was > 80 µg/mL and the MIC (Staphylococcus aureus [18]) was > 64 µg/mL. It also gave an MIC (Staphylococcus aureus [19]) of 64 µg/mL (≈ 137 µM).

With `COC[C@H]1C(=O)O[C@H]([C@H](O)CO)[C@H](C)/C=C(\C)[C@@]23O[C@H]4[C@H](O)[C@H](C)[C@@H](O)[C@@H]2[C@H]4C=C[C@H]13` the MIC (Micrococcus luteus) was 1 µg/mL (≈ 2.28 µM), the MIC (Pseudomonas aeruginosa) was > 80 µg/mL and the MIC (Enterococcus faecium) was > 64 µg/mL. The MIC (Streptococcus pyogenes) was > 128 µg/mL, the MIC [1] was > 32 µg/mL and the MIC (Bacteroides fragilis [2]) was 32 µg/mL (≈ 73 µM). For the same compound, the MIC (Enterococcus faecalis [3]) was > 64 µg/mL, the MIC (Haemophilus influenzae [4]) was > 64 µg/mL and the MIC (Klebsiella pneumoniae) was > 80 µg/mL. The MIC (Clostridium perfringens) was 32 µg/mL (≈ 73 µM), the MIC [5] was 8 µg/mL (≈ 18.2 µM) and the MIC (Enterococcus faecalis [6]) was > 64 µg/mL. For the same compound, the MIC (Enterococcus faecalis [7]) was > 64 µg/mL, the MIC (Escherichia coli [8]) was 64 µg/mL (≈ 146 µM) and the MIC (Streptococcus pneumoniae) was > 128 µg/mL. The MIC (Escherichia coli [9]) was > 80 µg/mL, the MIC (Bacteroides fragilis [10]) was 128 µg/mL (≈ 292 µM) and the MIC (Staphylococcus aureus [11]) was > 160 µg/mL. For the same compound, the MIC (Staphylococcus aureus [12]) was > 128 µg/mL, the MIC (Staphylococcus aureus [13]) was > 64 µg/mL and the MIC (Haemophilus influenzae [14]) was 32 µg/mL (≈ 73 µM). For the same compound, the MIC (Staphylococcus aureus [15]) was > 160 µg/mL, the MIC [16] was > 32 µg/mL and the MIC [17] was > 32 µg/mL. For the same compound, the MIC (Neisseria meningitidis) was 32 µg/mL (≈ 73 µM), the MIC (Acinetobacter baumannii) was > 80 µg/mL and the MIC (Staphylococcus aureus [18]) was > 64 µg/mL. For the same compound, the MIC (Staphylococcus aureus [19]) was > 64 µg/mL.
